Most compounds without a hit are left out; they make up all but 3.3% or so of the library.
Jurkat viability = reduces viability or proliferation of Jurkat cells | actives 1.2% (n = 56,000) | inhibition, % at 4 µM | Jurkat E6.1 viability, ATP luminescence, 48 h;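 active means inhibition above the mean inhibition of all tested compounds plus 3 SD, cut at about 28% in these data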
HTR1E antagonist = antagonists of human 5-HT1E serotonin receptor; P28566; CHO 5-HT1E Ga15 NFAT-bla reporter, FRET, antagonist; inhibition, % at 6 µM; actives 0.99% (n = 65,000); AID 571;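 active means inhibition above a set limit, the mean inhibition across every tested compound plus 3 SD, cut at about 29% in these data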;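 further: signal is the 460 over 535 nm emission ratio of beta-lactamase substrate; 0% = agonist plus DMSO wells and 100% = wells without agonist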
HTR1A agonist = agonists of human 5-HT1a serotonin receptor; CHO 5-HT1a Ga15 NFAT-bla reporter, FRET ratio; 0% basal, 100% maximal reference agonist; AID 567; activation, % at 10 µM; P08908; actives 0.56% (n = 65,000);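 active means activation above the screen-wide mean activation plus 3 SD, cut at about 19% in these data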;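 further: 0% = DMSO wells and 100% = 5-CT at EC100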
Target sequence (P08908 whole entry, looked up): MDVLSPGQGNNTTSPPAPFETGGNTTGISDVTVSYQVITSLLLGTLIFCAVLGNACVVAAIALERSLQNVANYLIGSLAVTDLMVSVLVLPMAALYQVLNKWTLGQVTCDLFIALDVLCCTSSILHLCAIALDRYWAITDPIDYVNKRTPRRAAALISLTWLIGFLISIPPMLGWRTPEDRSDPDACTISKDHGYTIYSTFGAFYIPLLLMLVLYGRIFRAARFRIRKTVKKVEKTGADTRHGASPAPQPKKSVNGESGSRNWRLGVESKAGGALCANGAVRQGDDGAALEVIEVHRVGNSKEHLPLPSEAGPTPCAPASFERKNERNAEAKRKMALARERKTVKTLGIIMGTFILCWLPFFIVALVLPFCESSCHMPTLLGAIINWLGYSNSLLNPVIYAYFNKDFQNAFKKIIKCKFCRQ
HEK293 NFkB inh = inhibitors of the PMA/ionomycin-induced NF-kB reporter in HEK293 cells; HEK-293 NF-kB luciferase reporter, luminescence; inhibition, % at 3 µM; actives 0.21% (n = 62,000); AID 465;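 active means inhibition above the mean of all tested compounds plus 3 SD, cut at about 40% in these data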;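 further: 0% = stimulated DMSO wells and 100% = 10 µM reference inhibitor 5653914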
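System: NF-kB luciferase reporter HEK-293 cells | Replication: Single test | Control set: DMSO vs reference inhibitor | Evaluation: % inhibition | Schedule: 1 h pretreatment, 16 h stimulation, 37 °C | Probe or stimulus: PMA with ionomycin | Compound dosing: One dose, 3 µM | Detection: Luciferase luminescence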
5HT1a antag = antagonists of human 5-HT1a serotonin receptor | P08908 | CHO 5-HT1a Ga15 NFAT-bla reporter, antagonist mode | inhibition, % at 10 µM | actives 0.68% (n = 62,000) | AID 612;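 active means inhibition above the mean of all tested compounds plus 3 SD, cut at about 43% in these data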;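 further: receptor stimulated by 5-CT agonist at 100 nM near EC80; beta-lactamase reporter measured by ratiometric fluorescence of a cleavable substrate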
HTR1E agonist = activates the human 5-HT1E serotonin receptor. P28566. CHO 5-HT1E Ga15 NFAT-bla reporter, FRET; 0% DMSO wells, 100% control agonist wells. activation, % at 6 µM. actives 0.69% (n = 65,000). AID 574;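 active means activation above a set limit, the screen-wide mean activation plus 3 SD, cut at about 8.5% in these data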;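 further: 100% = positive control agonist at 1 µM giving full maximal response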
Starred values were filed as active, the others as inactive; · = no result shown.

SMILES	Jurkat viability	HTR1E antagonist	HTR1A agonist	HEK293 NFkB inh	5HT1a antag	HTR1E agonist
O=C(c1ccc(N2C(=O)CCC2=O)cc1)N1CCN(c2ccccc2)CC1	2	-7	-2	4	-3	0
O=C(c1cnn(-c2nc3ccccc3s2)c1)c1ccccc1O	-3	12	21*	7	-7	0
N=c1ccn(Cc2ccc(Cl)c(Cl)c2)cc1	30*	-11	-3	13	-2	0
CCn1nnnc1SCC(=O)Nc1cc(OC)cc(OC)c1	-2	2	-2	1	0	1
O=C(Nc1ccc(N2CCN(C(=O)c3ccco3)CC2)c(Cl)c1)c1cc2ccccc2o1	12	38*	4	9	27	3
Cn1c(=O)c2c(nc(NCc3ccco3)n2C/C=C/c2ccccc2)n(C)c1=O	49*	23	1	0	-1	0
Cc1nn(Cc2ccc(Cl)cc2)c(C)c1NC(=O)C1CC=CCC1C(=O)O (stereo not drawn)	2	-1	-4	9	-1	0
COc1ccc(OC)c(C2=Nn3c(nnc3-c3cc(OC)c(OC)c(OC)c3)SC2)c1	4	44*	3	33	14	3
c1ccc2c(c1)[nH]c1c(N3CCSCC3)ncnc12	·	23	3	·	·	0
Cc1ccc(-c2cc(C(F)(F)F)c(C#N)c(SCCC#N)n2)o1	-9	-7	34*	10	0	6
Cc1nnc(Sc2nc3c(c(=O)[nH]c(=O)n3C)n2Cc2ccccc2Cl)s1	3	-6	0	14	-19	0
CCC(C)c1ccc(NC(=O)C2CCCN(c3ncccn3)C2)cc1 (stereo not drawn)	61*	0	0	8	-4	0
Cc1cccc(C(=O)NCCN2CCN(c3ccccc3)CC2)c1	-1	3	52*	0	-278	0
COc1ccccc1NC(=O)CSc1nnnn1-c1ccc2c(c1)OCO2	1	-8	-3	4	15	-1
CCOC(=O)c1c(C)c(C(=O)Nc2ccc3c(c2)OCO3)c(C)n1C	0	4	-2	1	20	0
O=C(CCN1C(=O)COc2ccccc21)NCCN1CCN(c2cccc(Cl)c2)CC1	5	7	3	4	33	9.6*
Cc1cc(NC(=O)c2cccc(S(=O)(=O)N3CCCCCC3)c2)n(-c2ccccn2)n1	8	-5	-1	13	4	-1
CCOC(=O)C1CCCN(C(=O)Cn2nc(Cc3cccnc3)c3ccccc3c2=O)C1 (stereo not drawn)	5	-1	38*	15	0	1
CCN1CCN(c2ncnc3c2oc2nc(C(C)C)c4c(c23)CCC4)CC1	9	-6	-1	3	-19	2
C#CCn1c(=NC(=O)CSCC(=O)N2CCOCC2)sc2ccccc21	·	-2	-1	20	-12	0
CSc1ncccc1C(=O)OCC(=O)NC1CCS(=O)(=O)C1 (stereo not drawn)	-6	8	21*	8	-2	-1
CCn1c2ccccc2c2nc3ccccc3nc21	2	32*	1	-2	-9	0
O=C(Cn1ccc2ccccc2c1=O)NCCC(=O)NC1CCN(Cc2ccccc2)CC1	-5	0	0	4	-10	11*
C=C(CC)C(=O)c1ccc(OCC(=O)O)c(Cl)c1Cl	·	-3	-4	·	·	0
Cc1ccc(N2CC(C(=O)NCc3ccccn3)CC2=O)cc1 (stereo not drawn)	-6	1	-3	7	-9	0
SMILES	Jurkat viability	HTR1E antagonist	HTR1A agonist	HEK293 NFkB inh	5HT1a antag	HTR1E agonist
CC(=O)C(C(C)=O)c1c(Cl)c(O)c(O)c2c(C(=O)c3ccccc3)coc12	49*	23	-3	10	29	-1
Cc1ccc(C(c2nnnn2C(C)(C)C)N(Cc2ccco2)Cc2cccs2)cc1 (stereo not drawn)	4	0	-2	11	51*	0
CCOC(=O)c1c(C)[nH]c(C(=O)OC/C(O)=C(\C#N)c2nc3ccccc3[nH]2)c1C	-3	49*	0	-3	6	3
N=c1c(C(=O)NCc2ccc(F)cc2)cc2c(=O)n3ccccc3nc2n1CCCN1CCOCC1	10	-5	31*	24	-9	4
CCN(CC)CCCNc1cc2n(c(=O)n1)CCc1cc(OC)c(OC)cc1-2	3	0	0	13	-3	0
CCOC(=O)CCc1c(C)c2ccc(O)cc2oc1=O	-3	-7	1	14	-12	0
CCOC(=O)N1CCN(c2c(NCc3cccs3)c(=O)c2=O)CC1	37*	-1	2	10	2	1
COc1ccccc1-c1cc(C(=O)Nc2cccnc2)no1	72*	12	-3	23	16	0
CC(C)CCn1c(Br)nc2c1c(=O)n(CC(N)=O)c(=O)n2C	-5	0	0	13	-14	1
CCOC(=O)c1ccc(NC(=O)COC)cc1	1	2	0	6	-5	-1
Cc1ccc(OCC(O)Cn2c(=N)n(CCN3CCOCC3)c3ccccc32)cc1 (stereo not drawn)	-4	4	-1	8	20	1
COc1cccc(C2CC(c3cccc(C)c3)n3ncnc3N2)c1 (stereo not drawn)	0	0	0	9	-3	0
COCCN(CC(=O)Nc1ccccc1)S(=O)(=O)c1ccc(S(=O)(=O)N2CCCC2)cc1	4	-3	1	16	-12	1
O=C(NCCOc1ccccc1)c1ncn[nH]1	-4	3	-2	3	9	0
CCn1c(SCC(=O)Nc2nccs2)nnc1-c1cc2cccc(OC)c2o1	-1	5	1	11	-5	11*
O=C(O)Cn1ncc2c1-c1ccoc1CC2	1	-3	-1	-3	-13	0
CC(C)(C)c1csc(NC(=O)Cn2cnc3ccccc3c2=O)n1	2	-13	-3	13	-7	0
CC12C=CC3(CN(Cc4ccccc4)C(=O)C3C1C(=O)NC1CC1)O2 (stereo not drawn)	·	-9	1	7	-3	0
CCCCCOc1ccc(C(=O)NC(CCC)C(=O)O)cc1 (stereo not drawn)	1	-1	-2	12	-9	1
CC(C)(C)C(=O)c1sc(Nc2ccccc2)nc1N	-4	-6	-2	-48	12	0
COc1ccc(CC(=O)Nc2cccc(-c3nnc(-c4ccccc4)o3)c2)cc1OC	33*	18	1	12	16	0
COc1cc(NC(=O)c2cc(-c3cccs3)on2)cc(OC)c1OC	64*	6	0	-8	1	0
Cc1oc(-c2ccc(Cl)cc2)nc1CN1CCCC(C(=O)N2CCN(C(=O)c3ccco3)CC2)C1 (stereo not drawn)	62*	-8	1	38	-2	0

Screens: PubChem BioAssay, The Scripps Research Institute Molecular Screening Center
